PostGolgi yeast: phenotypic screen on post-Golgi transport, primary screen. post-Golgi transport phenotypic cell assay. 0.9% of 98,000 active. inhibition, % at 10 µM;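 also: yeast cells grown in 1536-well plates; yeast grown about 18 h at 30C before absorbance read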
PostGolgi ctrl: growth inhibition of yeast control strain, primary screen, counter-screen for post-Golgi transport modulator project; efflux-deficient yeast background strain, growth absorbance A615, 16 h; inhibition, % at 10 µM; 5% of 98,000 active
PLAP activator: PLAP enzyme activators, biochemical, luminescence, HTS; activation fold at 20 µM; purified PLAP enzyme, luminescent substrate read-out; hits give high values; Alkaline phosphatase, placental type (Homo sapiens), P05187; 1.2% of 96,000 active; in the data active = activation fold above about 2
Target sequence (P05187 whole entry, looked up): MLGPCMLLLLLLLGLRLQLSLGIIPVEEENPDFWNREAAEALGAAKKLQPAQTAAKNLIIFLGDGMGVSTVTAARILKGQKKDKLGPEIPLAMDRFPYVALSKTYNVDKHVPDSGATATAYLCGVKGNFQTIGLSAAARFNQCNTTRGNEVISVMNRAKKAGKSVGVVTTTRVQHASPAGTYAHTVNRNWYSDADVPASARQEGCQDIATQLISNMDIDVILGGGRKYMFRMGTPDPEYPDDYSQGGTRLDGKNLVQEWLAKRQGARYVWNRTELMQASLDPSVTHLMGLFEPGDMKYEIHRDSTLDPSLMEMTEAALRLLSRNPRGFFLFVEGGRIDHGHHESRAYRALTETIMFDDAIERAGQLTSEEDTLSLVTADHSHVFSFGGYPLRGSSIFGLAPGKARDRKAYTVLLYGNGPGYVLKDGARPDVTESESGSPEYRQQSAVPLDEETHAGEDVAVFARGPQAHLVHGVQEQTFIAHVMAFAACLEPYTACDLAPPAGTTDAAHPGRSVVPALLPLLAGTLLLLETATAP
E coli WT exp: growth inhibitors of wild-type E. coli, primary screen, strain BW25113, expanded library, OD600; OD600 absorbance; growth inhibition, % at 100 µM; 0.15% of 98,000 active; AID 710, 2007;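 active = growth inhibition above about 50% at one test dose, limit read from the data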;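 also: growth measured after 20 h incubation at 37 °C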
Ecoli tolC: growth inhibitors of E. coli tolC mutant, primary screen, strain BW25113 ΔtolC::kan, 384-well | AID 573, 2007 | OD615 | 2.2% of 65,000 active | growth inhibition, % at 10 µM (by protocol);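 active = growth inhibition at or above a cutoff equal to the mean over every tested compound plus 3 SD, cut at about 60% in these data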;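 also: growth measured after 20 h incubation at 37 °C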
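System: E. coli ΔtolC::kan strain BW25113; Buffer or medium: LB broth supplemented with 50 µg/mL kanamycin; Compound: 10 µM final, single dose; Incubation: bacterial growth with compound for 20 h at 37 °C; Signal: A615 absorbance measurement; Evaluation: growth inhibition in percent.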
A number is an active result; . = inactive; / = no result shown. Compounds with a hit are over-represented: about 7.2% of the library has one in this group of screens. Rule as the data show it, unless noted: active = inhibition above about 30%; inactive = the rest.

SMILES	PostGolgi yeast	PostGolgi ctrl	PLAP activator	E coli WT exp	Ecoli tolC
CCOC(=O)c1c(-n2c(C)cc(C=C3C(=O)NC(=S)NC3=O)c2C)sc2c1CCCC2	97	42	.	.	/
CCOC(=O)c1c(NC(=O)C(c2ccccc2)c2ccccc2)sc2c1C1CCN2CC1	.	.	.	.	/
O=c1[nH]c(=O)n(Cc2ccc(F)cc2)c(O)c1C=NCCN1CCCCC1	.	33	.	.	.
CC(C)CCOC(=O)c1c(N)n(CC2CCCO2)c2nc3ccccc3nc12 (stereo unspecified)	.	.	.	.	60
Cc1ccc(S(=O)(=O)N2CC3CC(C2)c2cccc(=O)n2C3)cc1 (stereo unspecified)	33	.	.	.	/
Cc1nc2sccc2c(=O)n1-c1ccccc1Cl	.	.	.	.	/
O=C(CNC(=O)c1ccccc1)Nc1ccc(Br)cc1C(=O)c1ccccc1	.	31	.	.	/
CCN1CCN(Cc2cc(Br)cc(OC)c2O)CC1	.	.	.	.	.
c1cncc(C2CC(c3cccs3)n3ncnc3N2)c1 (stereo unspecified)	.	.	.	.	.
CCC(=NCCCn1ccnc1)c1c(O)n(Cc2ccccc2)c(=O)[nH]c1=O	.	.	2.1	.	/
CCCCn1c(O)c(C(C)=NCCc2ccccc2)c(=O)[nH]c1=O	.	31	.	.	.
N[C@@H](Cc1c[nH]c2ccccc12)c1nnc(SCc2ccc(Cl)cc2)o1	47	.	.	.	.
COc1ccccc1N1CCN(Cc2cccc(OC)c2O)CC1	.	.	.	.	.
O=C(CN1CCCCC1)NCC(=O)Nc1ccc(Br)cc1C(=O)c1ccccc1	.	.	.	.	/
CC(=NCC1CCCO1)c1c(O)n(Cc2ccccc2)c(=O)[nH]c1=O (stereo unspecified)	.	.	.	.	.
Oc1c(Br)cc(Br)cc1CN1CCN(Cc2ccccc2)CC1	.	.	2	.	/
OCC12COC3c4ccccc4C(OC1)N32 (stereo unspecified)	.	.	.	.	.
Oc1ccc(/C=N/NP(=S)(c2ccccc2)c2ccccc2)c(O)c1O	.	.	2.4	.	/
CCCCCCn1c(N)c(C(=O)NCCN2CCOCC2)c2nc3ccccc3nc21	.	.	.	.	76
CCCCn1c(O)c(C(CC)=NC(C)c2ccccc2)c(=O)[nH]c1=O (stereo unspecified)	.	52	.	.	/
CCCCn1c(O)c(C(C)=NC(C)c2ccccc2)c(=O)[nH]c1=O (stereo unspecified)	.	.	.	.	.
CCC(=O)N1c2ccc(S(=O)(=O)CCC(=O)N3CCC4(CC3)OCCO4)cc2CC1C (stereo unspecified)	.	.	.	.	.
CCCNC(=O)c1c(N)n(CC2CCCO2)c2nc3ccccc3nc12 (stereo unspecified)	.	33	.	.	.
CCCCn1c(O)c(C(C)=NCc2cc(OC)cc(OC)c2)c(=O)[nH]c1=O	.	.	.	.	/
COc1ccc2c(c1)c(C(=O)CN1CCC3(CC1)OCCO3)c(C)n2Cc1ccccc1	.	.	.	.	/
SMILES	PostGolgi yeast	PostGolgi ctrl	PLAP activator	E coli WT exp	Ecoli tolC
C=CCn1c(O)c(C(CC)=NC2CC2)c(=O)[nH]c1=O	.	.	.	.	/
CCCCCCOc1ccc(CN2CCN(CC)CC2)cc1	.	.	.	.	/
CCC(=NCc1cccnc1)c1c(O)n(Cc2ccccc2)c(=O)[nH]c1=O	.	.	.	.	.
C=CCn1c(O)c(C(CC)=NC(C)c2ccccc2)c(=O)[nH]c1=O (stereo unspecified)	.	40	.	.	/
CC(C)OC(=O)c1c(N)n(CC2CCCO2)c2nc3ccccc3nc12 (stereo unspecified)	.	.	.	.	.
CCC(=NCc1cc(OC)cc(OC)c1)c1c(O)n(C)c(=O)n(C)c1=O	.	.	.	.	/
Cc1ccc(N(C)C(=O)Oc2ccc(C(=O)c3ccc(Cl)cc3)cc2)cc1	.	.	.	.	/
O=c1[nH]c(=S)n(CCC2=CCCCC2)c(O)c1C=NC1CCN(Cc2ccccc2)CC1	37	94	.	.	/
CN(C)P(=O)(C(Cl)=C(N1CCCCC1)N1CCCCC1)N(C)C	.	.	.	.	.
Oc1ccc(/C=N/NP(=S)(c2ccccc2)c2ccccc2)cc1O	.	.	.	.	/
O=C(NC1CC2CCC(C1)N2Cc1nnnn1Cc1ccco1)NC12CC3CC(CC(C3)C1)C2 (stereo unspecified)	.	.	.	.	.
COCCCn1c(N)c(C(=O)NCCC(C)C)c2nc3ccccc3nc21	.	32	.	.	.

Assay outcomes (PubChem)
